Laboratory results taken from ChEMBL document CHEMBL1141501, “Identification of a potent new chemotype for the selective inhibition of PDE4” (Bioorg Med Chem Lett, 2008).
The source made the active and inactive calls. The rule behind the calls is not given here.

Biological target: Phosphodiesterase 4 (Homo sapiens, UniProt P27815+Q08499+Q07343+Q08493)
Assay: Inhibition of human PDE4A1A by IMAP technology
Format: protein assay
Procedure, shortened: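 Human PDE4A1A at 0.05 ng/μl final, in 10 mM Tris pH 7.2 with 0.1% BSA, 10 mM MgCl2, 1 mM DTT and 0.05% NaN3. Compound pin-transferred, then 5 min at RT before adding 100 nM cAMP (final). After 40 min at RT, IMAP binding reagent was added and incubated 1–4 h at RT.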

Row | SMILES | IC50 [µM]
1 | COc1cc(OC)cc(-c2nnc3n2N=C(c2ccccc2OC)CS3)c1 | 13.4
2 | COc1cccc(C2=Nn3c(nnc3-c3ccccc3C)SC2)c1 | 3.2
3 | COc1ccc(C2=Nn3c(nnc3-c3cc(OC)ccc3OC)SC2)cc1 | 1.7
4 | COc1ccc(C2=Nn3c(nnc3-c3ccc(OC)cc3OC)SC2)cc1 | > 20
5 | COc1ccc(C2=Nn3c(nnc3-c3cccc(OC)c3OC)SC2)cc1 | > 20
6 | COc1ccc(OC)c(C2=Nn3c(nnc3-c3cc(OC)ccc3OC)SC2)c1 | 11.9
7 | COc1ccc(-c2nnc3n2N=C(c2ccccc2OC)CS3)cc1 | 14.1
8 | COc1cc(OC)cc(-c2nnc3n2N=C(c2cc(OC)ccc2OC)CS3)c1 | 12.7
9 | COc1ccc(OC)c(-c2nnc3n2N=C(c2c(OC)cccc2OC)CS3)c1 | > 20
10 | COc1ccc(-c2nnc3n2N=C(c2cc(OC)ccc2OC)CS3)cc1 | 10.1
11 | COc1ccc(C2=Nn3c(nnc3-c3cccc(OC)c3OC)SC2)c(OC)c1 | > 20
12 | COc1cc(OC)cc(-c2nnc3n2N=C(c2ccc(OC)c(OC)c2)CS3)c1 | 0.05
13 | CCOc1ccccc1-c1nnc2n1N=C(c1cccc(OC)c1)CS2 | 11.2
14 | COc1ccc(-c2nnc3n2N=C(c2cccc(OC)c2)CS3)cc1 | 8.4
15 | COc1cccc(C2=Nn3c(nnc3-c3cc(OC)cc(OC)c3)SC2)c1 | 13.4
16 | COc1ccc(C2=Nn3c(nnc3-c3ccccc3OC)SC2)c(OC)c1 | 15
17 | COc1ccc(C2=Nn3c(nnc3-c3ccc(OC)c(OC)c3)SC2)cc1 | 7.5
18 | COc1cccc(-c2nnc3n2N=C(c2ccc(OC)cc2OC)CS3)c1 | 14.1
19 | COc1ccccc1C1=Nn2c(nnc2-c2ccccc2C)SC1 | 14.1
20 | COc1ccc(C2=Nn3c(nnc3-c3ccc(OC)cc3OC)SC2)c(OC)c1 | > 20
21 | COc1ccc(OC)c(C2=Nn3c(nnc3-c3ccccc3C)SC2)c1 | 6.3
22 | COc1cccc(-c2nnc3n2N=C(c2c(OC)cccc2OC)CS3)c1OC | > 20
23 | COc1ccc(C2=Nn3c(nnc3-c3ccccc3O)SC2)c(OC)c1 | > 20
24 | COc1cccc(-c2nnc3n2N=C(c2ccccc2OC)CS3)c1 | 13.4

Row | SMILES | IC50 [µM]
25 | COc1cccc(C2=Nn3c(nnc3-c3ccc(OC)cc3OC)SC2)c1 | 13.4
26 | COc1ccc(OC)c(C2=Nn3c(nnc3-c3cccc(OC)c3OC)SC2)c1 | 11.9
27 | COc1cccc(C2=Nn3c(nnc3-c3ccccc3O)SC2)c1 | 14.1
28 | COc1cccc(C2=Nn3c(nnc3-c3ccccc3OC)SC2)c1 | 12
29 | COc1ccc(-c2nnc3n2N=C(c2ccc(OC)c(OC)c2)CS3)cc1 | 0.0889
30 | COc1ccc(-c2nnc3n2N=C(c2c(OC)cccc2OC)CS3)c(OC)c1 | > 20
31 | COc1ccc(OC)c(-c2nnc3n2N=C(c2ccccc2OC)CS3)c1 | 19.6
32 | COc1ccc(OC)c(C2=Nn3c(nnc3-c3ccccc3OC)SC2)c1 | 8.9
33 | COc1cccc(-c2nnc3n2N=C(c2cc(OC)ccc2OC)CS3)c1 | 12.6
34 | COc1ccc(-c2nnc3n2N=C(c2ccc(OC)c(OC)c2)CS3)c(OC)c1 | 0.079
35 | COc1ccc(C2=Nn3c(nnc3-c3ccc(OC)c(OC)c3)SC2)c(OC)c1 | 6.7
36 | COc1cc(OC)cc(-c2nnc3n2N=C(c2c(OC)cccc2OC)CS3)c1 | 19.6
37 | COc1cccc(-c2nnc3n2N=C(c2ccc(OC)c(OC)c2)CS3)c1 | 0.126
38 | COc1ccc(C2=Nn3c(nnc3-c3ccccc3O)SC2)cc1 | 8.4
39 | COc1cccc(-c2nnc3n2N=C(c2c(OC)cccc2OC)CS3)c1 | > 20
40 | COc1cccc(C2=Nn3c(nnc3-c3cccc(OC)c3)SC2)c1 | 12.6
41 | COc1cccc(C2=Nn3c(nnc3-c3cccc(OC)c3OC)SC2)c1 | > 20
42 | COc1ccc(C2=Nn3c(nnc3-c3ccccc3C)SC2)cc1 | 12.5
43 | CCOc1ccccc1-c1nnc2n1N=C(c1c(OC)cccc1OC)CS2 | > 20
44 | COc1ccccc1C1=Nn2c(nnc2-c2cccc(OC)c2OC)SC1 | > 20
45 | COc1ccccc1-c1nnc2n1N=C(c1c(OC)cccc1OC)CS2 | > 20
46 | COc1ccc(C2=Nn3c(nnc3-c3cc(OC)ccc3OC)SC2)c(OC)c1 | 7.5
47 | COc1cccc(OC)c1C1=Nn2c(nnc2-c2ccccc2C)SC1 | 14.1
48 | COc1ccc(OC)c(C2=Nn3c(nnc3-c3ccc(OC)c(OC)c3)SC2)c1 | 6.9

Row | SMILES | IC50 [µM]
49 | COc1ccc(-c2nnc3n2N=C(c2cc(OC)ccc2OC)CS3)c(OC)c1 | 5.3
50 | COc1ccc(-c2nnc3n2N=C(c2c(OC)cccc2OC)CS3)cc1OC | 14.1
51 | COc1ccc(-c2nnc3n2N=C(c2ccccc2OC)CS3)c(OC)c1 | 19.7
52 | CCOc1ccccc1-c1nnc2n1N=C(c1ccccc1OC)CS2 | > 20
53 | COc1cccc(C2=Nn3c(nnc3-c3ccc(OC)c(OC)c3)SC2)c1 | 9
54 | CCOc1ccccc1-c1nnc2n1N=C(c1cc(OC)ccc1OC)CS2 | 13.4
55 | COc1ccc(C2=Nn3c(nnc3-c3cc(OC)cc(OC)c3)SC2)cc1 | 9.5
56 | COc1ccc(C2=Nn3c(nnc3-c3ccc(OC)c(OC)c3)SC2)cc1OC | 0.177
57 | COc1cccc(OC)c1C1=Nn2c(nnc2-c2ccccc2O)SC1 | > 20
58 | COc1ccccc1C1=Nn2c(nnc2-c2ccccc2OC)SC1 | 20
59 | COc1ccc(C2=Nn3c(nnc3-c3ccc(OC)cc3)SC2)cc1 | 8.4
60 | COc1ccc(-c2nnc3n2N=C(c2c(OC)cccc2OC)CS3)cc1 | 19.7
61 | CCOc1ccccc1-c1nnc2n1N=C(c1ccc(OC)cc1OC)CS2 | > 20
62 | COc1cccc(C2=Nn3c(nnc3-c3cc(OC)ccc3OC)SC2)c1 | 8
63 | COc1ccc(C2=Nn3c(nnc3-c3ccccc3OC)SC2)cc1 | > 20
64 | COc1ccc(-c2nnc3n2N=C(c2ccccc2OC)CS3)cc1OC | 8.9
65 | COc1ccc(C2=Nn3c(nnc3-c3ccccc3C)SC2)c(OC)c1 | > 20
66 | CCOc1ccccc1-c1nnc2n1N=C(c1ccc(OC)cc1)CS2 | 4.5
67 | COc1cc(OC)cc(-c2nnc3n2N=C(c2ccc(OC)cc2OC)CS3)c1 | > 20
68 | COc1ccc(-c2nnc3n2N=C(c2ccc(OC)cc2OC)CS3)cc1 | 13.4
69 | COc1ccc(C2=Nn3c(nnc3-c3cccc(OC)c3)SC2)cc1 | 12.6
70 | COc1ccc(OC)c(C2=Nn3c(nnc3-c3ccccc3O)SC2)c1 | > 20
71 | COc1ccccc1C1=Nn2c(nnc2-c2ccccc2O)SC1 | > 20

Biological target: Dual specificity calcium/calmodulin-dependent 3',5'-cyclic nucleotide phosphodiesterase 1A (Homo sapiens, UniProt P54750)
Sequence (P54750 whole entry): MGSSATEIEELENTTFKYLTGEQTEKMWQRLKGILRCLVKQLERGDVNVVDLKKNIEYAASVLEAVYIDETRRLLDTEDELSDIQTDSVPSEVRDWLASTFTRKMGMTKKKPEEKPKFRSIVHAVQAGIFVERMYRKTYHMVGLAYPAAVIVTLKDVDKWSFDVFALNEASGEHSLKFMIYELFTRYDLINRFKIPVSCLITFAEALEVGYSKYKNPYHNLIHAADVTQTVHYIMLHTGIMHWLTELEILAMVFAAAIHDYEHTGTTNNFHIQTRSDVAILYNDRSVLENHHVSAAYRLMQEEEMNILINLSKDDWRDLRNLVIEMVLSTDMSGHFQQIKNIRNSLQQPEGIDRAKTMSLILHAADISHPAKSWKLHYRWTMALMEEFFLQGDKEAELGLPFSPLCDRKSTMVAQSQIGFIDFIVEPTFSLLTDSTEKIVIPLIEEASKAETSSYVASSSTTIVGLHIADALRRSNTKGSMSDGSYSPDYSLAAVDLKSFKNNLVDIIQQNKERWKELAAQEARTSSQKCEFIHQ
Assay: Inhibition of PDE1A

Row | SMILES | IC50 [µM]
72 | COc1ccc(C2=Nn3c(nnc3-c3ccccc3OC)SC2)cc1OC | > 50
73 | COc1ccc(C2CNC(=O)C2)cc1OC1CCCC1 (configuration not stated) [ROLIPRAM] | > 50

Biological target: Dual specificity calcium/calmodulin-dependent 3',5'-cyclic nucleotide phosphodiesterase 1B (Homo sapiens, UniProt Q01064)
Sequence (Q01064 whole entry): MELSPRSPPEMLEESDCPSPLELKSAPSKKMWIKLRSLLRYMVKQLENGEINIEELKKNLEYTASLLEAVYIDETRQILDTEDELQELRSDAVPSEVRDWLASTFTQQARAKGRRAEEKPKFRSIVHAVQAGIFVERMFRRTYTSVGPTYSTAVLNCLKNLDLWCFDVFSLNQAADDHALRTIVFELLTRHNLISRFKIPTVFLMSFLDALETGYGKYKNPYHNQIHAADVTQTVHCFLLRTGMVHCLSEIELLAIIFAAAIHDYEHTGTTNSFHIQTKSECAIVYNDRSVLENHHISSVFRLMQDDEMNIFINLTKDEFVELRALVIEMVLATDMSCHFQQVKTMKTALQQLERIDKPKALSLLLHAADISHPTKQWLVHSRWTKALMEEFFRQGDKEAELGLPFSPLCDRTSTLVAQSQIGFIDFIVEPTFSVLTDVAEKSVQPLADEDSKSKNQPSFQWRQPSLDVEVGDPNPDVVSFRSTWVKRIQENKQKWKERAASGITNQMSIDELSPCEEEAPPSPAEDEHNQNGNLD
Assay: Inhibition of PDE1B

Row | SMILES | IC50 [µM] | Activity
74 | COc1ccc(C2=Nn3c(nnc3-c3ccccc3OC)SC2)cc1OC | > 50 | –
75 | COc1ccc(C2CNC(=O)C2)cc1OC1CCCC1 (configuration not stated) [ROLIPRAM] | – | inactive

Biological target: cGMP-inhibited 3',5'-cyclic phosphodiesterase 3A (Homo sapiens, UniProt Q14432)
Sequence (Q14432 whole entry): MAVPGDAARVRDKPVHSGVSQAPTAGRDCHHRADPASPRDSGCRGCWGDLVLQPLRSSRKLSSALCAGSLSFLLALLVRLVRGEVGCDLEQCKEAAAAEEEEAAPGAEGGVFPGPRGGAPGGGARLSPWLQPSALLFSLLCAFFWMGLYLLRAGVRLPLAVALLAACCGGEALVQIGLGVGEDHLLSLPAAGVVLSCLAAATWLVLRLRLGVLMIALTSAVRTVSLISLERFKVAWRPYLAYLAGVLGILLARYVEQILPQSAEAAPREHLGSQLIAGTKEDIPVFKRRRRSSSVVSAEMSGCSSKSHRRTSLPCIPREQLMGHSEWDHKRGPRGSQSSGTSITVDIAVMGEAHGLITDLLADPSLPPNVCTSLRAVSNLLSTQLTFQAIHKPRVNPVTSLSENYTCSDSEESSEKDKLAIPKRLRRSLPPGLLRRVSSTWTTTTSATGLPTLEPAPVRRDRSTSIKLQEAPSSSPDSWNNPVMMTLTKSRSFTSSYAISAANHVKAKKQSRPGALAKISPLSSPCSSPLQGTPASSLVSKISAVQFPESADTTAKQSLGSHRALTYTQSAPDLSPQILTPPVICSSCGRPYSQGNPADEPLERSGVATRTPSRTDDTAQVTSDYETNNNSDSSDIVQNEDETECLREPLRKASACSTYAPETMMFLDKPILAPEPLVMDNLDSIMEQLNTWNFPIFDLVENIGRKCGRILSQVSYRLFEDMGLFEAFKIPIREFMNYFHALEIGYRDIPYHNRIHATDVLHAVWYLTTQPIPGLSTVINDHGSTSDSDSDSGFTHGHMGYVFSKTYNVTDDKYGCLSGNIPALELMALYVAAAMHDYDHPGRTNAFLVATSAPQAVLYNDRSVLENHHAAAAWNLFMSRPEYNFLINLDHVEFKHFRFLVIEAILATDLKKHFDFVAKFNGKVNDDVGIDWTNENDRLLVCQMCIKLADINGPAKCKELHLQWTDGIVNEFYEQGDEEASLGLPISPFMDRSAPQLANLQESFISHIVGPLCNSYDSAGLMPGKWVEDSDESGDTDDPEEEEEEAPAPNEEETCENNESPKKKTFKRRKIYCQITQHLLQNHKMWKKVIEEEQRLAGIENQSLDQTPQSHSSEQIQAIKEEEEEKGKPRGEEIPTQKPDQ
Assay: Inhibition of PDE3A

Row | SMILES | IC50 [µM] | Activity
76 | COc1ccc(C2=Nn3c(nnc3-c3ccccc3OC)SC2)cc1OC | > 50 | –
77 | COc1ccc(C2CNC(=O)C2)cc1OC1CCCC1 (configuration not stated) [ROLIPRAM] | – | inactive

Biological target: High affinity 3',5'-cyclic-AMP phosphodiesterase 7A (Homo sapiens) (UniProt Q13946)
Sequence (Q13946 whole entry): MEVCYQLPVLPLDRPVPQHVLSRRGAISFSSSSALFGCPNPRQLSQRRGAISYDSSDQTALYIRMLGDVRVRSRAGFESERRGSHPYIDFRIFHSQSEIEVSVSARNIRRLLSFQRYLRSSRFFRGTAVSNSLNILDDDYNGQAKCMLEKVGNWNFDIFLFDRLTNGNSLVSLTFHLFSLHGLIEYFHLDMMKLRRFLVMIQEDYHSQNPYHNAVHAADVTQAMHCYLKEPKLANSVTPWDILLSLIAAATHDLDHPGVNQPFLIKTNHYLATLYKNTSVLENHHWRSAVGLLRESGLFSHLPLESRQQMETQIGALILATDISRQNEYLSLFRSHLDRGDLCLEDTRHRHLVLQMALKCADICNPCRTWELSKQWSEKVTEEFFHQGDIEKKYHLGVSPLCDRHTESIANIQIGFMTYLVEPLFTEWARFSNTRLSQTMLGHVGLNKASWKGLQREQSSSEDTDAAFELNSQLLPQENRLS
Assay: Inhibition of PDE7A

Row | SMILES | Activity
78 | COc1ccc(C2=Nn3c(nnc3-c3ccccc3OC)SC2)cc1OC | inactive
79 | COc1ccc(C2CNC(=O)C2)cc1OC1CCCC1 (configuration not stated) [ROLIPRAM] | inactive

Biological target: 3',5'-cyclic-AMP phosphodiesterase 7B (Homo sapiens) (UniProt Q9NP56)
Sequence (Q9NP56 whole entry): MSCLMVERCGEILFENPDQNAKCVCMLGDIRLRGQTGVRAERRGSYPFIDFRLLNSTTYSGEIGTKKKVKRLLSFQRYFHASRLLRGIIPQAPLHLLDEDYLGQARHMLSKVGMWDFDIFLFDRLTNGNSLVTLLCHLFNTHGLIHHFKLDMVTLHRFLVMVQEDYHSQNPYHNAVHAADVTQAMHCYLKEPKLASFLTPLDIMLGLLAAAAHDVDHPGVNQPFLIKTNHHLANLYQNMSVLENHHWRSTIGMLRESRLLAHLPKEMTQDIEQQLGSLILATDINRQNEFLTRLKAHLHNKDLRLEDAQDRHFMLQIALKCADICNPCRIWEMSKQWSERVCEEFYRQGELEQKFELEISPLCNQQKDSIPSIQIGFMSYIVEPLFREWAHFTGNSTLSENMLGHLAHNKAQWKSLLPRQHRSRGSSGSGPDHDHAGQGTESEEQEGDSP
Assay: Inhibition of PDE7B

Row | SMILES | Activity
80 | COc1ccc(C2=Nn3c(nnc3-c3ccccc3OC)SC2)cc1OC | inactive
81 | COc1ccc(C2CNC(=O)C2)cc1OC1CCCC1 (configuration not stated) [ROLIPRAM] | inactive

Biological target: High affinity cGMP-specific 3',5'-cyclic phosphodiesterase 9A (Homo sapiens) (UniProt O76083)
Sequence (O76083 whole entry): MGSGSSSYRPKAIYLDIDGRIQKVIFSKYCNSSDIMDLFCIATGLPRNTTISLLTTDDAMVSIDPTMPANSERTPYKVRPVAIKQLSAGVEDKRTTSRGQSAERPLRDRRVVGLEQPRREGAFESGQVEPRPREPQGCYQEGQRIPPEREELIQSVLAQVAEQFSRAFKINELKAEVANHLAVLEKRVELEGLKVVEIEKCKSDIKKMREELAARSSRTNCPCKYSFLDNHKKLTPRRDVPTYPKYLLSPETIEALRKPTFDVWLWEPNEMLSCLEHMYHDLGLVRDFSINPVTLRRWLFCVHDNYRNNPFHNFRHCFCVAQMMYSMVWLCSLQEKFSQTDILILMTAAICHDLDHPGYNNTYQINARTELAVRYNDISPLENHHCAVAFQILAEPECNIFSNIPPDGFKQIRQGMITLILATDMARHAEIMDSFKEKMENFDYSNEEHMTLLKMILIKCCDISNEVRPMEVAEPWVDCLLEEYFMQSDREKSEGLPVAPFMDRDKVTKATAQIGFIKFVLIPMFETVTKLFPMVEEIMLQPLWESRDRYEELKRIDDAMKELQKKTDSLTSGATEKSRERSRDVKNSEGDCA
Assay: Inhibition of PDE9A

Row | SMILES | Activity
82 | COc1ccc(C2=Nn3c(nnc3-c3ccccc3OC)SC2)cc1OC | inactive
83 | COc1ccc(C2CNC(=O)C2)cc1OC1CCCC1 (configuration not stated) [ROLIPRAM] | inactive

Biological target: cAMP and cAMP-inhibited cGMP 3',5'-cyclic phosphodiesterase 10A (Homo sapiens, UniProt Q9Y233)
Sequence (Q9Y233 whole entry): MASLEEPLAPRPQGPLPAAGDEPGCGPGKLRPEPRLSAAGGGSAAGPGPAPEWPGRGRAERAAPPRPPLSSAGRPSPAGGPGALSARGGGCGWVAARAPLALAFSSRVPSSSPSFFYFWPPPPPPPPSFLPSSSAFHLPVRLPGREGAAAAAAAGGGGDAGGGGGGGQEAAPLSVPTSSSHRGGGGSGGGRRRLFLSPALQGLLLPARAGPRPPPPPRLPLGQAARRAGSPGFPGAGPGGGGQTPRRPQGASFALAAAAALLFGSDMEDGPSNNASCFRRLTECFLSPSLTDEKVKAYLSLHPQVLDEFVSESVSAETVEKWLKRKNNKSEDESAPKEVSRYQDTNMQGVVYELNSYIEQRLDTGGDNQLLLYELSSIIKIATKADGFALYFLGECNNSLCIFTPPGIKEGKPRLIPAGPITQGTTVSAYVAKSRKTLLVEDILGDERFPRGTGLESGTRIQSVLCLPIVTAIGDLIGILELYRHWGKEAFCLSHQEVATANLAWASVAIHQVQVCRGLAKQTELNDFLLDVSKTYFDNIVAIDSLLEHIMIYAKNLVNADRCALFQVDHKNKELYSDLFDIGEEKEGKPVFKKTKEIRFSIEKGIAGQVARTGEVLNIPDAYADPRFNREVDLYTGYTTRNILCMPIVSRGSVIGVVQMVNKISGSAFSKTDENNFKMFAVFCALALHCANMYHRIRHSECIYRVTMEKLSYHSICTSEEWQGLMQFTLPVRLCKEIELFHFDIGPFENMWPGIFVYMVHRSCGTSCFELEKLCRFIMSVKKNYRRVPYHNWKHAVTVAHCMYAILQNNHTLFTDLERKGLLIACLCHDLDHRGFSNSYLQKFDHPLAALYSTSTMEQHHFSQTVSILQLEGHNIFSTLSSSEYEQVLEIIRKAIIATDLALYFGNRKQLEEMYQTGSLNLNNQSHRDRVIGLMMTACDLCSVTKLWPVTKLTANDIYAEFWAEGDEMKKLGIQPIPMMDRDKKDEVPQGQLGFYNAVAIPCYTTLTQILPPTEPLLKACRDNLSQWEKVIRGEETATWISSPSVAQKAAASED
Assay: Inhibition of PDE10A

Row | SMILES | IC50 [µM] | Activity
84 | COc1ccc(C2=Nn3c(nnc3-c3ccccc3OC)SC2)cc1OC | > 50 | –
85 | COc1ccc(C2CNC(=O)C2)cc1OC1CCCC1 (configuration not stated) [ROLIPRAM] | – | inactive

Biological target: cGMP-specific 3',5'-cyclic phosphodiesterase (Homo sapiens, UniProt O76074)

Row | SMILES | IC50 [µM]
86 | COc1ccc(C2=Nn3c(nnc3-c3ccccc3OC)SC2)cc1OC | > 50

Biological target: Dual 3',5'-cyclic-AMP and -GMP phosphodiesterase 11A (Homo sapiens, UniProt Q9HCR9)

Row | SMILES | IC50 [µM]
87 | COc1ccc(C2=Nn3c(nnc3-c3ccccc3OC)SC2)cc1OC | > 50
